Holding throughout (type): functional, organism-based
Test [1] deals with Candida parapsilosis. Kind of test: Antifungal activity against Candida parapsilosis at 0.5 ug/ml after 24 hrs. In short, it runs like this: (§1)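 Time-kill with C. parapsilosis strain no. 3. A 0.5 McFarland suspension was diluted 1:10 into MOPS-buffered RPMI 1640 with drug alone or combined, shaken at 35°C. Samples were taken at 0, 2, 6 and 24 h, serially diluted 10-fold and plated on Sabouraud dextrose agar. CFU counted after 48 h at 35°C; detection limit 20 CFU/ml. Triplicate.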

In test [2] the test system is Candida parapsilosis. Description: Growth inhibition of Candida parapsilosis after 48 hrs by broth dilution assay. Conditions: Lodderomyces parapsilosis. In short, it runs like this: (§2)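 CLSI-derived checkerboard broth microdilution in RPMI 1640 with 0.165 M MOPS, pH 7.0. Final ranges were AMB 0.03–2.0 µg/ml and CAS 0.03–64 µg/ml, alone or combined. Inoculum 1.0 x 10^3 to 5.0 x 10^3 CFU/ml (2x), 35°C in air. OD490 read at 24 and 48 h; IC50/IC90 taken as 50%/90% turbidity reduction versus control. Quintuplicate.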
For orientation: Dilution methods test growth across graded concentrations, often in twofold steps.

Test [3] relates to Candida parapsilosis. Kind of test: Growth inhibition of Candida parapsilosis after 24 hrs by broth dilution assay. The following applies: Lodderomyces parapsilosis. In short, it runs like this: as §2
The test system of test [4] is Candida parapsilosis. Kind of test: Fungistatic effect on Candida parapsilosis at 256 ug/ml after 24 hrs.
The subject of test [5] is Candida parapsilosis. Description: Antifungal activity against Candida parapsilosis at 4 ug/ml after 24 hrs. The gist of the method: as §1

Here are results for two compounds from ChEMBL document CHEMBL1142069, “Caspofungin in combination with amphotericin B against Candida parapsilosis” (Antimicrob Agents Chemother, 2007).

Each structure is given as a SMILES string. Values after ≈ are worked out from the molar mass of the structure shown. Active and inactive are the calls of the source. The calls are words filed in the database; no cut-off is given here.

A word on the IC50: it is the concentration at which inhibition is half-maximal. Broadly, the IC90 is the point of the concentration-response curve where the effect stands at 90%.

Take `C[C@@H]1[C@H](O)[C@@H](C)/C=C/C=C/C=C/C=C/C=C/C=C/C=C/[C@H](O[C@@H]2O[C@H](C)[C@@H](O)[C@H](N)[C@@H]2O)C[C@@H]2O[C@](O)(C[C@@H](O)C[C@@H](O)[C@H](O)CC[C@@H](O)C[C@@H](O)CC(=O)O[C@H]1C)C[C@H](O)[C@H]2C(=O)O` [AMPHOTERICIN B]: the result in the test with Candida parapsilosis [1] was inactive. In the test with Candida parapsilosis [2], this compound showed an IC50 of 0.18 µg/mL (≈ 0.195 µM) and an IC90 of 0.68 µg/mL (≈ 0.736 µM). In the test with Candida parapsilosis [3], inhibition was half-maximal at 0.16 µg/mL (≈ 0.173 µM) (IC50) and it took 0.34 µg/mL (≈ 0.368 µM) to reach the 90% level (IC90).

As for `CC[C@H](C)C[C@H](C)CCCCCCCCC(=O)N[C@H]1C[C@@H](O)[C@@H](NCCN)NC(=O)[C@@H]2[C@@H](O)CCN2C(=O)[C@H]([C@H](O)CCN)NC(=O)[C@H]([C@H](O)[C@@H](O)c2ccc(O)cc2)NC(=O)[C@@H]2C[C@@H](O)CN2C(=O)[C@H]([C@@H](C)O)NC1=O` [CASPOFUNGIN], the outcome in the test with Candida parapsilosis [4] was Active. The outcome with Candida parapsilosis [5] was inactive. In the test on Candida parapsilosis [2], this compound yielded an IC50 of 1.17 µg/mL (≈ 1.07 µM) and an IC90 of 2.33 µg/mL (≈ 2.13 µM). Besides, in the test on Candida parapsilosis [3], the IC50 came out at 0.79 µg/mL (≈ 0.723 µM) and the IC90 came to 1.36 µg/mL (≈ 1.24 µM).
